Screening data from PubChem BioAssay.
The sample as a whole holds a higher share of hits than the screen did.
PvdQ acylase = P. aeruginosa PvdQ acylase inhibition; purified PvdQ acylase, fluorescence plate reader; inhibition, % at 10 µM; actives 0.063% (n = 340,000); AID 488965; in the data active means inhibition above about 30%, passing the limit was not always enough;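 further: 0% = vehicle neutral wells and 100% = reference inhibitor wells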
XBP1 UPR activ = adaptive UPR (XBP1) activation. CHO-XBP1 luciferase reporter, IRE1-XBP1 UPR activation, luminescence; percent of tunicamycin response, DMSO as zero. activation, % at 20 µM. actives 0.33% (n = 330,000). AID 463104;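 active means versus positive control, 20 µM dose yields 30% or more activation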;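 further: 100% = tunicamycin at 10 µg/mL and 0% = DMSO only wells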
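Material: IRE1-XBP1 luciferase reporter CHO line / Quantity: one thousand reporter cells per well / Buffer or medium: F12 with 10% serum / Compound: 20 µM single concentration, DMSO 1% / Times: 6 h treatment, 37 °C / Detection: Steady-Glo luciferase glow luminescence, 10 min after reagent addition / Benchmarks: tunicamycin high, DMSO low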
CHOP inhibitor = CHOP inhibition in unfolded protein response; CHO-K1 CHOP-promoter luciferase, tunicamycin-induced, 15-18 h; inhibition, % at 10 µM; actives 3.8% (n = 220,000);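 active means compounds that reduced the stress-induced luciferase reporter signal by more than about 70% of percent inhibition, limit read from the data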;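 further: 0% = tunicamycin plus vehicle and 100% = wells without tunicamycin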
CHOP UPR activ = apoptotic UPR (CHOP) activation | activation, % at 10 µM | CHO-CHOP luciferase reporter, luminescence; percent of tunicamycin response over DMSO baseline | actives 0.34% (n = 330,000);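 active means at 10 µM dose, activation of 40% or more, normalized to positive control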;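 further: 100% = tunicamycin at 10 µg/mL and 0% = DMSO alone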
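Assay system: CHO-CHOP cells, stable luciferase reporter of PERK-eIF2a-CHOP signalling / Buffer or medium: F12 plus 10% serum / Compound dosing: one dose, 10 µM in 0.5% DMSO / Times: 6 h compound treatment, 37 °C / Technique: luciferase luminescence / Read-out: % reporter activation, DMSO baseline versus tunicamycin full activation / Benchmarks: tunicamycin and DMSO controls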
UPR CHOP confirm = confirmation of apoptotic unfolded protein response (CHOP) activators. activation, % at 10 µM. actives 64% (n = 1,000). shares compounds with CHOP UPR activ. CHO-CHOP cells, CHOP-luciferase reporter luminescence; percent of tunicamycin response, DMSO as zero; in the data active means activation above about 33%;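 further: 0% = DMSO wells and 100% = tunicamycin 10 µg/mL wells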
UPR XBP1 confirm = adaptive UPR (XBP1) activation, confirmed; shares compounds with XBP1 UPR activ; CHO-XBP1 IRE1-XBP1 luciferase reporter, luminescence; activation, % at 20 µM; actives 63% (n = 1,000); AID 485299;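 active means reporter signal at least 30% of the positive control's activation in two or more of four replicate wells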;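 further: plate controls were DMSO negative control for no effect and tunicamycin 10 µg/mL positive control for full effect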
An asterisk follows results filed as active.

Screening Cn1c(SCc2ccccc2Cl)nc2ccccc21 returned PvdQ acylase -7.0, XBP1 UPR activ 5.3, CHOP inhibitor 10.0 and CHOP UPR activ 4.8.
`Cc1ccc(NC(=O)/C(C#N)=C/c2cn(CC(=O)NCc3ccco3)c3ccccc23)cc1C` gave PvdQ acylase -13.8, XBP1 UPR activ 235.4*, CHOP inhibitor -47.4, CHOP UPR activ 124.5*, UPR CHOP confirm -0.4 and UPR XBP1 confirm -0.8.
For COc1ccccc1NC(=O)CSc1nnnn1-c1ccccc1F the results were PvdQ acylase 2.8, XBP1 UPR activ -2.5 and CHOP UPR activ 2.8.
For COC(CNC(=O)CN1CCN(Cc2ccc(F)cc2Cl)C1=O)OC the results were PvdQ acylase -21.6, XBP1 UPR activ -2.9 and CHOP UPR activ 0.0.
O=C(CN1CCCCCC1=O)N1CCN(S(=O)(=O)c2cccs2)CC1 was read as PvdQ acylase -20.2, XBP1 UPR activ 0.1, CHOP inhibitor -11.1 and CHOP UPR activ -1.7.
CCOC(=O)/C(=C\c1ccccc1)C(=O)c1cc(C(C)=O)c(Nc2ccccc2)s1 was read as PvdQ acylase -4.2, XBP1 UPR activ 59.7*, CHOP UPR activ 139.4*, UPR CHOP confirm 190.9* and UPR XBP1 confirm 41.3*.
For CCOC(=O)c1ccc(-c2ccc(/C=N/NC(=O)CN(c3cccc(C)c3)S(C)(=O)=O)o2)cc1 the results were PvdQ acylase -16.6, XBP1 UPR activ 115.2*, CHOP inhibitor 79.0*, CHOP UPR activ 54.7*, UPR CHOP confirm 50.0* and UPR XBP1 confirm 48.2*.
Screening CN1C(=O)/C(=C/c2ccccc2F)Sc2ccc(C(=O)NCC3CCCO3)cc21 (centres undefined) returned PvdQ acylase 8.2, XBP1 UPR activ -1.6 and CHOP UPR activ 0.4.
For Cc1ccc2nc(NC(=O)c3ccc(-c4nc5ccccc5s4)s3)sc2c1 the results were PvdQ acylase -12.2, XBP1 UPR activ 65.5*, CHOP inhibitor 59.7, CHOP UPR activ 69.4*, UPR CHOP confirm 26.3 and UPR XBP1 confirm 89.3*.
Oc1cc(-c2ccncc2)cc2cccnc12 was read as PvdQ acylase -1.2, XBP1 UPR activ 33.7*, CHOP UPR activ 70.4*, UPR CHOP confirm 66.1* and UPR XBP1 confirm 16.4.
`CN1CCN(CC(=O)Nc2ccc(Oc3ccccc3)cc2)CC1` gave PvdQ acylase 6.0, XBP1 UPR activ 0.5, CHOP inhibitor -21.1 and CHOP UPR activ 3.0.
COc1ccc2cc1Oc1ccc(cc1)CC1c3c(cc(OC)c4c3Oc3cc5c(cc3O4)CCNC5C2)CCN1C (centres undefined) was read as PvdQ acylase -7.8, XBP1 UPR activ 52.4*, CHOP inhibitor -4.7, CHOP UPR activ 40.7*, UPR CHOP confirm 38.9* and UPR XBP1 confirm 29.7*.
`CN(C(=O)c1ccc(NC(=O)Cc2cccc(NC(=O)C3CCCN(C(=O)C4CCC4)C3)c2)cc1)C1CCCC1` (centres undefined) gave PvdQ acylase -18.9, XBP1 UPR activ -4.9 and CHOP UPR activ -0.8.
CCc1cccc(CC)c1NC(=O)/C(C#N)=C/c1ccccc1C(F)(F)F was read as PvdQ acylase -11.8, XBP1 UPR activ 70.3*, CHOP inhibitor 83.9*, CHOP UPR activ 71.1*, UPR CHOP confirm 72.5* and UPR XBP1 confirm 33.8*.
Screening Cc1ccccc1Cn1c(=N)n(CC(O)c2ccco2)c2ccccc21 (centres undefined) returned PvdQ acylase -16.6, XBP1 UPR activ 0.6, CHOP inhibitor 60.1 and CHOP UPR activ -3.1.
Cc1cccc(NC(=O)c2ccccc2NC(=O)c2ccco2)c1 was read as PvdQ acylase -4.9, XBP1 UPR activ 1.3 and CHOP UPR activ 2.2.
For CC(C)(C)C(=O)NC(=S)NNC(=O)c1ccc(-c2ccccc2)cc1 the results were PvdQ acylase 7.9, XBP1 UPR activ 72.0*, CHOP inhibitor 92.4*, CHOP UPR activ 69.2*, UPR CHOP confirm 84.3* and UPR XBP1 confirm 49.7*.
